Data taken from ChEMBL document CHEMBL4689842, “EUbOPEN Chemogenomics Library wave 1” (2021).

How the values were obtained:
Assay type in all cases: toxicity, cell-based
[1] = tested on: Fibroblast; test: Multiplex assay against human fibroblast
In short: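 Tubulin, mitochondrial-mass and membrane-permeability phenotypes are per cents of healthy-nucleus cells. Cells were gated by CellPathfinder machine learning into Hoechst high-intensity objects or normal cells, normal cells into healthy, pyknosed or fragmented nuclei, and pyknosed cells into mitotic or apoptotic. Before that, live cells stained at seeding with Hoechst33342, BioTracker Green Microtubule Cytoskeleton Dye, MitoTracker Red and Annexin V Alexa Fluor 680 were imaged on a CQ1 microscope at 37°C and 5% CO2 after compound addition.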

[2] = tested on: HEK-293T; test: Incucyte cell viability with HEK293T; settings: human, 10 µM, compound concentration 10 uM; note: filed as whole numbers so only -1 and 0 and 1 occur
[3] = tested on: Fibroblast; test: Incucyte cell viability with human fibroblast; settings: 10 µM, compound concentration 10 uM; note: filed as whole numbers so only -1 and 0 and 1 occur
[4] = tested on: U2OS; test: Incucyte cell viability with U2OS; settings: human, 10 µM, compound concentration 10 uM; note: filed as whole numbers so only -1 and 0 and 1 occur
[5] = 12 h, 1 µM, compound concentration 1 uM, replicate 1
[6] = 12 h, 1 µM, compound concentration 1 uM, replicate 2
[7] = 12 h, 10 µM, compound concentration 10 uM, replicate 1
[8] = 12 h, 10 µM, compound concentration 10 uM, replicate 2
[9] = 24 h, 1 µM, compound concentration 1 uM, replicate 1
[10] = 24 h, 1 µM, compound concentration 1 uM, replicate 2
[11] = 24 h, 10 µM, compound concentration 10 uM, replicate 1
[12] = 24 h, 10 µM, compound concentration 10 uM, replicate 2
[13] = 48 h, 1 µM, compound concentration 1 uM, replicate 1
[14] = 48 h, 1 µM, compound concentration 1 uM, replicate 2
[15] = 48 h, 10 µM, compound concentration 10 uM, replicate 1
[16] = 48 h, 10 µM, compound concentration 10 uM, replicate 2
[17] = 0 h, replicate number 1, timepoint 0 hours

SMILES: CNc1oc(-c2cccc3ccccc23)nc1C#N
- Population Apoptotic (%) [1, 5]: 75%
- Population Fragmented Nuclei (%) [1, 5]: 65%
- Population Healthy Nuclei (%) [1, 5]: 23%
- Population Hoechst High Intensity Objects (%) [1, 5]: 70%
- Population Membrane Permeable-Phenotype (%) [1, 5]: 25%
- Population Mitochondria Different-Phenotype (%) [1, 5]: 0%
- Population Mitotic Cells (%) [1, 5]: 25%
- Population Normal (%) [1, 5]: 29%
- Population Pyknosed Nuclei (%) [1, 5]: 10%
- Population Tubulin-Different-Phenotype (%) [1, 5]: 14%
- Total Cell Count [1, 5]: 381
- Population Apoptotic (%) [1, 6]: 0%
- Population Fragmented Nuclei (%) [1, 6]: 29%
- Population Healthy Nuclei (%) [1, 6]: 67%
- Population Hoechst High Intensity Objects (%) [1, 6]: 15%
- Population Membrane Permeable-Phenotype (%) [1, 6]: 3%
- Population Mitochondria Different-Phenotype (%) [1, 6]: 11%
- Population Mitotic Cells (%) [1, 6]: 100%
- Population Normal (%) [1, 6]: 84%
- Population Pyknosed Nuclei (%) [1, 6]: 2%
- Population Tubulin-Different-Phenotype (%) [1, 6]: 7%
- Total Cell Count [1, 6]: 100
- Population Apoptotic (%) [1, 7]: 92%
- Population Fragmented Nuclei (%) [1, 7]: 41%
- Population Healthy Nuclei (%) [1, 7]: 23%
- Population Hoechst High Intensity Objects (%) [1, 7]: 64%
- Population Membrane Permeable-Phenotype (%) [1, 7]: 0%
- Population Mitochondria Different-Phenotype (%) [1, 7]: 0%
- Population Mitotic Cells (%) [1, 7]: 7%
- Population Normal (%) [1, 7]: 35%
- Population Pyknosed Nuclei (%) [1, 7]: 35%
- Population Tubulin-Different-Phenotype (%) [1, 7]: 0%
- Total Cell Count [1, 7]: 3193
- Population Apoptotic (%) [1, 8]: 80%
- Population Fragmented Nuclei (%) [1, 8]: 55%
- Population Healthy Nuclei (%) [1, 8]: 16%
- Population Hoechst High Intensity Objects (%) [1, 8]: 46%
- Population Membrane Permeable-Phenotype (%) [1, 8]: 1%
- Population Mitochondria Different-Phenotype (%) [1, 8]: 3%
- Population Mitotic Cells (%) [1, 8]: 19%
- Population Normal (%) [1, 8]: 53%
- Population Pyknosed Nuclei (%) [1, 8]: 28%
- Population Tubulin-Different-Phenotype (%) [1, 8]: 24%
- Total Cell Count [1, 8]: 92
- Population Apoptotic (%) [1, 9]: 33%
- Population Fragmented Nuclei (%) [1, 9]: 66%
- Population Healthy Nuclei (%) [1, 9]: 27%
- Population Hoechst High Intensity Objects (%) [1, 9]: 70%
- Population Membrane Permeable-Phenotype (%) [1, 9]: 6%
- Population Mitochondria Different-Phenotype (%) [1, 9]: 0%
- Population Mitotic Cells (%) [1, 9]: 66%
- Population Normal (%) [1, 9]: 29%
- Population Pyknosed Nuclei (%) [1, 9]: 5%
- Population Tubulin-Different-Phenotype (%) [1, 9]: 3%
- Total Cell Count [1, 9]: 391
- Population Apoptotic (%) [1, 10]: 25%
- Population Fragmented Nuclei (%) [1, 10]: 28%
- Population Healthy Nuclei (%) [1, 10]: 67%
- Population Hoechst High Intensity Objects (%) [1, 10]: 6%
- Population Membrane Permeable-Phenotype (%) [1, 10]: 1%
- Population Mitochondria Different-Phenotype (%) [1, 10]: 10%
- Population Mitotic Cells (%) [1, 10]: 75%
- Population Normal (%) [1, 10]: 93%
- Population Pyknosed Nuclei (%) [1, 10]: 3%
- Population Tubulin-Different-Phenotype (%) [1, 10]: 21%
- Total Cell Count [1, 10]: 113
- Population Apoptotic (%) [1, 11]: 93%
- Population Fragmented Nuclei (%) [1, 11]: 44%
- Population Healthy Nuclei (%) [1, 11]: 24%
- Population Hoechst High Intensity Objects (%) [1, 11]: 66%
- Population Membrane Permeable-Phenotype (%) [1, 11]: 1%
- Population Mitochondria Different-Phenotype (%) [1, 11]: 0%
- Population Mitotic Cells (%) [1, 11]: 6%
- Population Normal (%) [1, 11]: 33%
- Population Pyknosed Nuclei (%) [1, 11]: 31%
- Population Tubulin-Different-Phenotype (%) [1, 11]: 0%
- Total Cell Count [1, 11]: 2998
- Population Apoptotic (%) [1, 12]: 81%
- Population Fragmented Nuclei (%) [1, 12]: 57%
- Population Healthy Nuclei (%) [1, 12]: 16%
- Population Hoechst High Intensity Objects (%) [1, 12]: 44%
- Population Membrane Permeable-Phenotype (%) [1, 12]: 3%
- Population Mitochondria Different-Phenotype (%) [1, 12]: 3%
- Population Mitotic Cells (%) [1, 12]: 18%
- Population Normal (%) [1, 12]: 55%
- Population Pyknosed Nuclei (%) [1, 12]: 25%
- Population Tubulin-Different-Phenotype (%) [1, 12]: 26%
- Total Cell Count [1, 12]: 116
- Population Apoptotic (%) [1, 13]: 40%
- Population Fragmented Nuclei (%) [1, 13]: 71%
- Population Healthy Nuclei (%) [1, 13]: 23%
- Population Hoechst High Intensity Objects (%) [1, 13]: 77%
- Population Membrane Permeable-Phenotype (%) [1, 13]: 22%
- Population Mitochondria Different-Phenotype (%) [1, 13]: 4%
- Population Mitotic Cells (%) [1, 13]: 60%
- Population Normal (%) [1, 13]: 22%
- Population Pyknosed Nuclei (%) [1, 13]: 5%
- Total Cell Count [1, 13]: 411
- Population Apoptotic (%) [1, 14]: 80%
- Population Fragmented Nuclei (%) [1, 14]: 75%
- Population Healthy Nuclei (%) [1, 14]: 19%
- Population Hoechst High Intensity Objects (%) [1, 14]: 78%
- Population Membrane Permeable-Phenotype (%) [1, 14]: 31%
- Population Mitochondria Different-Phenotype (%) [1, 14]: 0%
- Population Mitotic Cells (%) [1, 14]: 20%
- Population Normal (%) [1, 14]: 21%
- Population Pyknosed Nuclei (%) [1, 14]: 4%
- Population Tubulin-Different-Phenotype (%) [1, 14]: 4%
- Total Cell Count [1, 14]: 519
- Population Apoptotic (%) [1, 15]: 85%
- Population Fragmented Nuclei (%) [1, 15]: 47%
- Population Healthy Nuclei (%) [1, 15]: 22%
- Population Hoechst High Intensity Objects (%) [1, 15]: 65%
- Population Membrane Permeable-Phenotype (%) [1, 15]: 0%
- Population Mitochondria Different-Phenotype (%) [1, 15]: 0%
- Population Mitotic Cells (%) [1, 15]: 14%
- Population Normal (%) [1, 15]: 34%
- Population Pyknosed Nuclei (%) [1, 15]: 30%
- Population Tubulin-Different-Phenotype (%) [1, 15]: 0%
- Total Cell Count [1, 15]: 2643
- Population Fragmented Nuclei (%) [1, 16]: 46%
- Population Healthy Nuclei (%) [1, 16]: 23%
- Population Hoechst High Intensity Objects (%) [1, 16]: 69%
- Population Normal (%) [1, 16]: 30%
- Population Tubulin-Different-Phenotype (%) [1, 16]: 1%
- Total Cell Count [1, 16]: 2437
- Growth Rate [2, 17]: 0
- Growth Rate ([2]; 12 h, replicate number 1, timepoint 12 hours): 1
- Growth Rate ([2]; 18 h, replicate number 1, timepoint 18 hours): 1
- Growth Rate ([2]; 24 h, replicate number 1, timepoint 24 hours): 1
- Growth Rate [3, 17]: 0
- Growth Rate ([3]; 6 h, replicate number 2, timepoint 6 hours): 1
- Growth Rate [4, 17]: 0
- Growth Rate ([4]; 18 h, replicate number 2, timepoint 18 hours): 1
- Growth Rate ([4]; 24 h, replicate number 2, timepoint 24 hours): 1
